Laboratory results: ChEMBL document CHEMBL5058577, “EUbOPEN Chemogenomics Library 2 (Multiplex)” (2022)
Non-standard residues stand in square brackets, D forms with d. Residues, ends and D or L forms follow the SMILES beside them.

Tested on: Fibroblast
Assay: Multiplex assay against human fibroblast
Assay type: toxicity, cell-based
Method in brief: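 Four dyes were applied at seeding to live cells: Hoechst33342, BioTracker Green Microtubule Cytoskeleton Dye, MitoTracker Red and Annexin V Alexa Fluor 680. Imaging after compound addition used a CQ1 microscope at 37°C and 5% CO2. CellPathfinder machine-learning gating then sorted cells into Hoechst high-intensity objects or normal cells, normal cells into healthy, pyknosed or fragmented nuclei, and pyknosed cells into mitotic or apoptotic, with tubulin, mitochondrial-mass and membrane-permeability phenotypes given as per cents of healthy-nucleus cells.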

[1] = 12 h, 1 µM, compound concentration 1 uM, replicate 1
[2] = 12 h, 1 µM, compound concentration 1 uM, replicate 2
[3] = 12 h, 10 µM, compound concentration 10 uM, replicate 1
[4] = 12 h, 10 µM, compound concentration 10 uM, replicate 2
[5] = 24 h, 1 µM, compound concentration 1 uM, replicate 1
[6] = 24 h, 1 µM, compound concentration 1 uM, replicate 2
[7] = 24 h, 10 µM, compound concentration 10 uM, replicate 1
[8] = 24 h, 10 µM, compound concentration 10 uM, replicate 2
[9] = 48 h, 1 µM, compound concentration 1 uM, replicate 1
[10] = 48 h, 1 µM, compound concentration 1 uM, replicate 2
[11] = 48 h, 10 µM, compound concentration 10 uM, replicate 1
[12] = 48 h, 10 µM, compound concentration 10 uM, replicate 2

Structure (SMILES): CC(C)C[C@@H]1NC(=O)[C@@H](C(C)C)NC(=O)[C@@H]2CCCN2C(=O)[C@@H](CC(=O)O)NC(=O)[C@@H](Cc2c[nH]c3ccccc23)NC1=O [BQ-123] (cyclo(L[dW][dD]P[dV]))
- Population Apoptotic (%) [1]: 57%
- Population Fragmented Nuclei (%) [1]: 18%
- Population Healthy Nuclei (%) [1]: 68%
- Population Hoechst High Intensity Objects (%) [1]: 0%
- Population Membrane Permeable-Phenotype (%) [1]: 1%
- Population Mitochondria Different-Phenotype (%) [1]: 11%
- Population Mitotic Cells (%) [1]: 42%
- Population Normal (%) [1]: 100%
- Population Pyknosed Nuclei (%) [1]: 13%
- Population Tubulin-Different-Phenotype (%) [1]: 31%
- Total Cell Count [1]: 105
- Population Apoptotic (%) [2]: 21%
- Population Fragmented Nuclei (%) [2]: 22%
- Population Healthy Nuclei (%) [2]: 58%
- Population Hoechst High Intensity Objects (%) [2]: 3%
- Population Membrane Permeable-Phenotype (%) [2]: 5%
- Population Mitochondria Different-Phenotype (%) [2]: 2%
- Population Mitotic Cells (%) [2]: 78%
- Population Normal (%) [2]: 96%
- Population Pyknosed Nuclei (%) [2]: 18%
- Total Cell Count [2]: 157
- Population Apoptotic (%) [3]: 48%
- Population Fragmented Nuclei (%) [3]: 15%
- Population Healthy Nuclei (%) [3]: 65%
- Population Hoechst High Intensity Objects (%) [3]: 2%
- Population Membrane Permeable-Phenotype (%) [3]: 0%
- Population Mitochondria Different-Phenotype (%) [3]: 9%
- Population Mitotic Cells (%) [3]: 52%
- Population Normal (%) [3]: 97%
- Population Pyknosed Nuclei (%) [3]: 18%
- Population Tubulin-Different-Phenotype (%) [3]: 33%
- Total Cell Count [3]: 136
- Population Apoptotic (%) [4]: 33%
- Population Fragmented Nuclei (%) [4]: 30%
- Population Healthy Nuclei (%) [4]: 48%
- Population Membrane Permeable-Phenotype (%) [4]: 4%
- Population Mitochondria Different-Phenotype (%) [4]: 3%
- Population Mitotic Cells (%) [4]: 66%
- Population Pyknosed Nuclei (%) [4]: 20%
- Population Tubulin-Different-Phenotype (%) [4]: 46%
- Total Cell Count [4]: 134
- Population Apoptotic (%) [5]: 53%
- Population Fragmented Nuclei (%) [5]: 19%
- Population Healthy Nuclei (%) [5]: 66%
- Population Hoechst High Intensity Objects (%) [5]: 1%
- Population Membrane Permeable-Phenotype (%) [5]: 0%
- Population Mitochondria Different-Phenotype (%) [5]: 5%
- Population Mitotic Cells (%) [5]: 46%
- Population Normal (%) [5]: 98%
- Population Pyknosed Nuclei (%) [5]: 14%
- Population Tubulin-Different-Phenotype (%) [5]: 24%
- Total Cell Count [5]: 107
- Population Apoptotic (%) [6]: 24%
- Population Fragmented Nuclei (%) [6]: 23%
- Population Healthy Nuclei (%) [6]: 57%
- Population Hoechst High Intensity Objects (%) [6]: 6%
- Population Membrane Permeable-Phenotype (%) [6]: 3%
- Population Mitochondria Different-Phenotype (%) [6]: 3%
- Population Mitotic Cells (%) [6]: 75%
- Population Normal (%) [6]: 93%
- Population Pyknosed Nuclei (%) [6]: 18%
- Population Tubulin-Different-Phenotype (%) [6]: 25%
- Total Cell Count [6]: 166
- Population Apoptotic (%) [7]: 50%
- Population Fragmented Nuclei (%) [7]: 19%
- Population Healthy Nuclei (%) [7]: 64%
- Population Hoechst High Intensity Objects (%) [7]: 8%
- Population Membrane Permeable-Phenotype (%) [7]: 1%
- Population Mitochondria Different-Phenotype (%) [7]: 5%
- Population Mitotic Cells (%) [7]: 50%
- Population Normal (%) [7]: 91%
- Population Pyknosed Nuclei (%) [7]: 15%
- Population Tubulin-Different-Phenotype (%) [7]: 32%
- Total Cell Count [7]: 123
- Population Apoptotic (%) [8]: 29%
- Population Fragmented Nuclei (%) [8]: 27%
- Population Healthy Nuclei (%) [8]: 50%
- Population Hoechst High Intensity Objects (%) [8]: 0%
- Population Membrane Permeable-Phenotype (%) [8]: 11%
- Population Mitochondria Different-Phenotype (%) [8]: 3%
- Population Mitotic Cells (%) [8]: 70%
- Population Normal (%) [8]: 99%
- Population Pyknosed Nuclei (%) [8]: 22%
- Population Tubulin-Different-Phenotype (%) [8]: 50%
- Population Apoptotic (%) [9]: 50%
- Population Fragmented Nuclei (%) [9]: 18%
- Population Healthy Nuclei (%) [9]: 70%
- Population Hoechst High Intensity Objects (%) [9]: 3%
- Population Membrane Permeable-Phenotype (%) [9]: 0%
- Population Mitochondria Different-Phenotype (%) [9]: 12%
- Population Mitotic Cells (%) [9]: 50%
- Population Normal (%) [9]: 96%
- Population Pyknosed Nuclei (%) [9]: 11%
- Population Tubulin-Different-Phenotype (%) [9]: 25%
- Total Cell Count [9]: 109
- Population Apoptotic (%) [10]: 52%
- Population Fragmented Nuclei (%) [10]: 28%
- Population Healthy Nuclei (%) [10]: 56%
- Population Hoechst High Intensity Objects (%) [10]: 4%
- Population Membrane Permeable-Phenotype (%) [10]: 2%
- Population Mitochondria Different-Phenotype (%) [10]: 4%
- Population Mitotic Cells (%) [10]: 48%
- Population Normal (%) [10]: 95%
- Population Pyknosed Nuclei (%) [10]: 15%
- Population Tubulin-Different-Phenotype (%) [10]: 39%
- Total Cell Count [10]: 172
- Population Apoptotic (%) [11]: 70%
- Population Fragmented Nuclei (%) [11]: 26%
- Population Healthy Nuclei (%) [11]: 59%
- Population Hoechst High Intensity Objects (%) [11]: 5%
- Population Membrane Permeable-Phenotype (%) [11]: 1%
- Population Mitochondria Different-Phenotype (%) [11]: 5%
- Population Mitotic Cells (%) [11]: 29%
- Population Normal (%) [11]: 94%
- Population Pyknosed Nuclei (%) [11]: 13%
- Population Tubulin-Different-Phenotype (%) [11]: 38%
- Total Cell Count [11]: 129
- Population Apoptotic (%) [12]: 46%
- Population Fragmented Nuclei (%) [12]: 45%
- Population Healthy Nuclei (%) [12]: 42%
- Population Hoechst High Intensity Objects (%) [12]: 6%
- Population Membrane Permeable-Phenotype (%) [12]: 9%
- Population Mitochondria Different-Phenotype (%) [12]: 3%
- Population Mitotic Cells (%) [12]: 53%
- Population Normal (%) [12]: 93%
- Population Pyknosed Nuclei (%) [12]: 12%
- Population Tubulin-Different-Phenotype (%) [12]: 51%
- Total Cell Count [12]: 130
